In PMC2574667 (Journal of Medicinal Chemistry, 2008):
“Also recorded” adds a separate entry of the source. Like-named read-outs stand apart in the source and are kept apart here.

Key:
[1] = system: intracellular L. major amastigotes; experiment: Assay for leishmanicidal activity in infected macrophages; assay type: cell-based, Leishmania major; conditions: 125 or 250 µM, up to 72 h, macrophages from iNOS-deficient mice
Method in brief: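 Macrophages were thioglycolate-elicited from the peritoneum of C57BL/6 iNOS-deficient mice, harvested 4 days after ip thioglycolate, and plated at 3 × 10^5/well in RPMI-1640 with 2.5% or 5% FBS. They were infected 4 h at 5:1 with lesion-derived MHOM/IL/81/FE/BNI amastigotes, then treated 72 h with medium and compound refreshed at 24 and 48 h. Diff-Quick counts at 0, 48 and 72 h gave parasites per 100 macrophages, as mean ±SD.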

[2] = assay type: physicochemical
Method in brief: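 Hydrolysis at 37 °C was run in 0.1 M phosphate pH 7.4 or 0.05 M citrate pH 3.8–4.6, in light-protected sealed bottles. Daily aliquots were scanned 200–400 nm for up to 11 days. First-order k came from ln(At − Ainf) versus time, with Ainf extrapolated when the reaction was incomplete. Runs in 1.0 M NaOH were followed directly in a thermostated spectrophotometer cell. Other media: NaOH, glycine/NaOH pH 10, phosphate pH 8.1.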

[3] = first order in hydroxide ion; cited from earlier work
[4] = system: peritoneal exudate macrophages from iNOS-deficient mice; experiment: Viability of macrophage monolayers; assay type: cell-based, mouse; conditions: concentrations tested (125 or 250 µM); trypan blue staining, MTT assay
Method in brief: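 Infected macrophage monolayers from iNOS-deficient mice were exposed to compound at 125 or 250 µM. Viability was checked by microscopy with trypan blue staining of dead cells. Mitochondrial activity of the whole monolayer was read photometrically as MTT reduction to formazan, in triplicate.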

[5] = target: N-acetylglucosaminidase from human placenta (Homo sapiens, UniProt P07686); experiment: Glycosidase-induced hydrolysis, human placenta enzyme; assay type: biochemical; conditions: HP enzyme 0.044 units/mL, 37 °C, 0.1 M phosphate pH 7.4; ultraviolet spectrophotometry
Nitrite accumulation = assay type: physicochemical; conditions: 37 °C; for nitrite recovery: 24 h incubation, PBS and cell culture medium containing 2.5% fetal calf serum
Method in brief: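 Compound at 0.25–1 mM was incubated 24 h at 37 °C, without cells, in PBS or in RPMI containing 2.5% fetal calf serum. NO release was estimated as accumulated nitrite by Griess assay. Solutions assayed immediately after dissolution served as the zero point.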

[6] = system: N-acetylglucosaminidase from jack bean; experiment: Glycosidase-induced hydrolysis, jack bean enzyme; assay type: biochemical; conditions: 37 °C; for k, first order rate constant of enzymatic hydrolysis: JB enzyme 0.11 units/mL, 0.1 M phosphate pH 7.4, ultraviolet spectrophotometry
Method in brief: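 Jack bean β-N-acetylglucosaminidase (0.11 units/mL) was incubated with substrate (0.09–0.16 mM initial) at 37 °C in 0.1 M phosphate, pH 7.4, with 0.05 mM DTPA. NO was detected by chemiluminescence until evolution ceased, and the trace was integrated per mole of compound. Nitrite in the remaining solution was measured by Griess. First-order rate constants came from UV absorbance at 227 or 256 nm. Enzyme activity was checked with PNP-NAG at 25 °C.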

[7] = system: peritoneal exudate macrophages from iNOS-deficient mice; experiment: Nitrite accumulation; assay type: cell-based; conditions: 0.25 mM, medium with 2.5% fetal calf serum, iNOS^−/− mouse macrophages, 24 h
Method in brief: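 Peritoneal exudate macrophages from iNOS-deficient mice were cultured 24 h at 37 °C in RPMI containing 2.5% fetal calf serum with 0.25 mM compound, alongside cell-free medium and PBS. Supernatants were harvested and cumulative NO was estimated as nitrite by Griess assay. Further runs used 125 or 250 µM with 0–5% FCS.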

[8] = phosphate buffer, pH 7.4, half-life pH 7.4, 0.1 M phosphate pH 7.4, 37 °C

Chain of N-acetylglucosaminidase from human placenta (P07686 122-311 limits assumed): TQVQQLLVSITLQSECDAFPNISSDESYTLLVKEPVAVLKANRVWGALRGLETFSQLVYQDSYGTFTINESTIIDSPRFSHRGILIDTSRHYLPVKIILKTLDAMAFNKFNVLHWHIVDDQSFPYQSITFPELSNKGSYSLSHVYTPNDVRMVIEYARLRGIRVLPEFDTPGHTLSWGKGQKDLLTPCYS
Chain of N-acetylglucosaminidase from human placenta (P07686 315-556 limits assumed): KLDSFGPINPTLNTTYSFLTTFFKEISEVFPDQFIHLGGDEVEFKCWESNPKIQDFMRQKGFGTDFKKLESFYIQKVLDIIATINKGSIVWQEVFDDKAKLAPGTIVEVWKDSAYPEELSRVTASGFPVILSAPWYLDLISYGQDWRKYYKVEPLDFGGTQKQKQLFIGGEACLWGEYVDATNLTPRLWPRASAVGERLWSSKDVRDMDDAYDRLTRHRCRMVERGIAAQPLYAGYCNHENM

SMILES: C[C@@H]1O[C@H](ON=[N+]([O-])N(C)C)[C@@H](O)[C@H](O)[C@@H]1O [7c, O^2-(β-L-Fucopyranosyl) 1-(N,N-Dimethylamino)diazen-1-ium-1,2-diolate]
- effect on number of intracellular L. major parasites [1]: Neither of the fucose derivatives had any perceivable effect

SMILES: [O-][N+](=NO[C@H]1O[C@H](CO)[C@@H](O)[C@H](O)[C@@H]1O)N1CCCC1 [5b, O^2-(α-D-Mannopyranosyl) 1-(Pyrrolidin-1-yl)diazen-1-ium-1,2-diolate]
- effect on number of intracellular L. major parasites [1]: only one of the mannosides (5a) showed any activity

SMILES: O=NO [Nitrite ion]
- effect on number of intracellular L. major parasites [1]: devoid of antileishmanial activity

SMILES: CCN(CC)/[N+]([O-])=N/O[C@@H]1O[C@H](CO)[C@@H](O)[C@H](O)[C@H]1O [3a]
- half-life [2, 8]: > 240 h
- rate constant kOH^– of base-induced hydrolysis [3]: 0.0053 M⁻¹ s⁻¹

SMILES: CC(=O)N[C@H]1[C@H](O/N=[N+](\[O-])N2CCCC2)O[C@H](CO)[C@@H](O)[C@@H]1O [9b, O^2-(β-D-N-Acetylglucosaminyl) 1-(Pyrrolidin-1-yl)diazen-1-ium-1,2-diolate]
- toxicity to the macrophage host cells [4]: no observable toxicity
- k, first order rate constant of enzymatic hydrolysis [5]: 0.00036 s⁻¹
- hydrolysis in PBS relative to 9a (Nitrite accumulation; PBS, nitrite yield, 24 h): more than an order of magnitude slower
- effect on number of intracellular L. major parasites [1]: highly significant decrease; also recorded: decidedly antileishmanial
- k, first order rate constant of enzymatic hydrolysis [6]: 0.00031 s⁻¹

SMILES: CCN(CC)/[N+]([O-])=N/O[C@@H]1O[C@@H](C)[C@@H](O)[C@@H](O)[C@@H]1O [7a, O^2-(β-L-Fucopyranosyl) 1-(N,N-Diethylamino)diazen-1-ium-1,2-diolate]
- effect on number of intracellular L. major parasites [1]: Neither of the fucose derivatives had any perceivable effect

SMILES: CCN(CC)/[N+]([O-])=N/O[C@H]1O[C@H](CO)[C@@H](O)[C@H](O)[C@@H]1O [5a, O^2-(α-D-Mannopyranosyl) 1-(N, N-Diethylamino)diazen-1-ium-1,2-diolate]
- half-life ([2]; citrate buffer, pH 4.6, half-life pH 4.6, 0.05 M citrate pH 4.6, 37 °C): > 240 h
- nitrite recovery (Nitrite accumulation): little or no nitrite
- effect on number of intracellular L. major parasites [1]: borderline significance
- NO generation on incubation with N-acetylglucosaminidase ([6]; parallel incubation to 9a): Negligible NO generation

SMILES: CCN(CC)/[N+]([O-])=N\OC1CCCCO1 (centres unmarked) [compound 12, O^2-Tetrahydropyran-2-yl 1-(N,N-Diethylamino)diazen-1-ium-1,2-diolate]
- hydrolysis time ([2]; all pH values studied, 37 °C): within minutes

SMILES: CCN(CC)/[N+]([O-])=N/O[C@H]1C[C@@H](O)[C@H](O)[C@@H](CO)O1 [11a, O^2-[2-Deoxy-β-D-glucopyranosyl] 1-(N,N-Diethylamino)diazen-1-ium-1,2-diolate]
- half-life [2, 8]: ~12 h

SMILES: CCN(CC)/[N+]([O-])=N/O[C@@H]1O[C@H](CO)[C@@H](O)[C@H](O)[C@H]1NC(C)=O [9a, O^2-(N-Acetyl-β-D-glucosaminyl) 1-(N,N-Diethylamino)diazen-1-ium-1,2-diolate]
- toxicity to the macrophage host cells [4]: no observable toxicity
- increase in hydrolysis rate relative to 9b ([2]; pH 7.4 phosphate buffer): > 20 fold
- half-life [2, 8]: ~12 h
- k, first order rate constant of enzymatic hydrolysis [5]: 0.00041 s⁻¹
- nitrite recovery (Nitrite accumulation): 10−20%
- increase of nitrite yield by macrophages [7]: approximately doubled
- effect on number of intracellular L. major parasites [1]: highly significant decrease; also recorded: decidedly antileishmanial
- k, first order rate constant of enzymatic hydrolysis [6]: 0.00062 s⁻¹

SMILES: COC(=O)CCC(=O)NO[C@@H]1O[C@H](CO)[C@@H](O)[C@H](O)[C@H]1NC(C)=O [compound 13, N-(β-D-N′-Acetylglucosaminyloxy)succinamate O-Methyl Ester, reference compound]
- effect on number of intracellular L. major parasites [1]: did not have any effect
